# Assays:
# [1] = test system: AR+/ER−/PR− breast cancer; details: cited from earlier work
# [2] = Animal weight and signs of toxicity in efficacy experiment; assay type: in vivo; details: entire efficacy experiment, MDA-MB-453 xenograft mice
# Procedure, shortened: (§1)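 Male CB.17 SCID mice were implanted s.c. with 5 × 10^6 MDA-MB-453 cells in 5 mg/ml Matrigel. At a mean tumour volume of 100 mm3, mice were randomised by tumour size. Test compound or vehicle (20% PEG400 + 6% Cremophor EL + 74% PBS) was given i.p. daily. Tumours and body weights were measured twice weekly, with volume = length × width²/2. Data are mean ± SEM, n=8.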
# [3] = test system: 5 AR+ breast cancer cell lines; experiment: Cell growth inhibition, WST-8 assay, statements for the whole panel; assay type: cell-based, human; details: concentrations up to 10 µM, 5 AR+ cell lines
# [4] = test system: MDA-MB-453, HCC1428 and MCF-7 cells; experiment: Cell cycle analysis by flow cytometry; assay type: cell-based, human; details: 10 µM, 72 h
# Procedure, shortened: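 MDA-MB-453, HCC1428 and MCF-7 cells were treated for 72 h with a concentration range of test compound (AR antagonist comparators at 10 µM), or with 1 µM over a time course. Cells were fixed in 70% ethanol overnight at 4 °C, stained with propidium iodide plus 0.2 mg/ml RNase A for 30 min at room temperature, and cell-cycle distribution was measured by flow cytometry. Data are mean ± SEM.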
# [5] = test system: MDA-MB-453, HCC1428 and MCF-7 cells; experiment: Apoptosis analysis by flow cytometry; assay type: cell-based, human; details: 10 µM, 3-day treatment
# Procedure, shortened: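 MDA-MB-453, HCC1428 and MCF-7 cells were treated for 72 h with a concentration range of test compound, with AR antagonist comparators at 10 µM. For the time course, MDA-MB-453 and HCC1428 cells received 1 µM. Cells were washed in cold PBS, stained with an apoptosis detection kit and analysed by flow cytometry for percent live and apoptotic cells. Data are mean ± SEM, n=3.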
# metastatic AR+, TNBCs = details: phase 2, metastatic AR+ TNBC; cited from earlier work
# [6] = test system: MDA-MB-453 xenograft tumor; experiment: Antitumor efficacy in MDA-MB-453 xenograft tumor model; assay type: in vivo, mice; details: enzalutamide 50 mg/kg IP dose
# Procedure, shortened: as §1
# [7] = test system: caspase-8, −9, −3, and −7 and PARP; experiment: Cleavage of caspases and PARP, Western blot; assay type: cell-based, human; details: 1 or 10 µM, MDA-MB-453 and HCC1428, 48 h
# Procedure, shortened: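 MDA-MB-453 and HCC1428 cells were exposed to a concentration range of test compound for 48 h. Cells were lysed in RIPA with protease and phosphatase inhibitors for 30 min on ice. Lysates were run on SDS-PAGE and transferred to PVDF. Membranes were blocked in 5% milk in TBST, probed with primary antibodies for cleaved caspases and PARP overnight at 4 °C and with HRP secondary, then developed by ECL.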
# AR protein = assay type: cell-based, human; details: MDA-MB-453 cells, combination with ARD-61 for 24 h
smiles,measurement,setting,value
CC(O)(CS(=O)(=O)c1ccc(F)cc1)C(=O)Nc1ccc(C#N)c(C(F)(F)F)c1 (stereo not shown) [Bicalutamide],Clinical benefit ratio (CBR),[1],19%
same,Toxicity,[1],minimal toxicity
CNC(=O)c1ccc(N2C(=S)N(c3ccc(C#N)c(C(F)(F)F)c3)C(=O)C2(C)C)cc1F [Enzalutamide],Animal weight loss or other signs of toxicity,[2],No animal weight loss or other signs of toxicity
same,Inhibition of cell growth,[3],minimal activity
same,Effect on cell cycle (G2/M arrest),[4],minimal effect
same,Apoptosis induction,[5],minimal apoptosis
same,Progression-free survival,"metastatic AR+, TNBCs",significant improvement
same,Antitumor activity,[6],very similar with that of ARD-61 at 25 mg/kg
same,"Effect on cleavage of caspase-8, −9, −3, −7 and PARP",[7],minimal effect
"C[C@]1(O)CC[C@H]2[C@@H]3CCC4=CC(=O)CCC4=C3C=C[C@@]21C [R1881, metribolone]",Effect on AR depletion induced by ARD-61,AR protein,effectively block

# Source: paper PMC7498667 (Neoplasia (New York, N.Y.), 2020)
